These results are taken from ChEMBL document CHEMBL4414623, “Rapid Metabolization of Protectin D1 by β-Oxidation of Its Polar Head Chain” (J Med Chem, 2019).

Data set [1] in a line: Drug excretion in healthy human urine by LC-MS/MS analysis. The class given is ADME, tissue-based. To be noted: in vivo.
A short description of data set [2]: Stability in human HepG2 cells at 2.6 uM up to 4 hrs by LC-MS/MS analysis. Type of data set: ADME, cell-based. As to conditions: hepg2, 4 h. The gist of the method: (§1)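 HepG2 cells in serum-free medium were incubated with 2.6 or 0.52 μM final NPD1 or LTE4. Medium was collected at 30 min, 1 h and 4 h, spiked with d4-LTB4 and d5-LTE4, SPE-extracted and quantified by LC-MS/MS SRM. Results are expressed as % of the amount measured at T0.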

Data set [3] is described as follows: Stability in human HepG2 cells at 0.52 uM up to 4 hrs by LC-MS/MS analysis. Type of data set: ADME, cell-based. As to conditions: hepg2, 4 h. In short, it runs like this: as §1
Data set [4] is described as follows: Drug level in human HepG2 cells treated with 13 uM Protectin-D1 assessed as compound formation incubated for 4 hrs by RP-HPLC/MS analysis. The class given is ADME, cell-based. As to conditions: hepg2, 4 h. In short, it runs like this:
(§2)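 HepG2 cells were kept in serum-free medium and incubated for 4 h with 13 μM NPD1 (final) or ethanol vehicle. Media were extracted and run on RP-HPLC with a linear ion trap ESI-MS, using full scans at m/z 100-1000. Peaks present only in NPD1 incubates were located from single-ion chromatograms. MS/MS spectra were collected and compared with those of synthetic standards.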

Another data set concerns Mus musculus. The experiment in a line: Antiinflammatory activity in FVB mouse model of acute pulmonary inflammation assessed as reduction in number of infiltrating neutrophils in BAL fluid at 10 ng administered intratracheally with lipopolysaccharide measured at 24 hrs by FACS analysis. The class given is functional. The gist of the method: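 Female FVB mice, 7–8 weeks old, acclimated at least 5 days. Intratracheal challenge with 50 μL LPS (250 μg/mL in PBS) containing 10 ng test agent or vehicle (EtOH, 2% final). Controls received PBS with 2% EtOH. BAL collected 24 h later (three 0.6 ml PBS washes). Neutrophils counted by FACS as CD45+ F4/80− Ly6G^hi CD11b^hi, absolute numbers from counting tubes; mean ± SEM, n=3.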

Data set [5] is filed under the species Homo sapiens. The experiment in a line: Inhibition of LTB4-induced chemotaxis in human polymorphonuclear leukocytes at 0.01 to 10 nM incubated for 90 mins by Diff-Quick staining based densitometric analysis. The class given is functional, cell-based. The gist of the method:
(§3)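 Human peripheral blood PMNL from healthy NSAID-free donors were isolated by Percoll and hypotonic lysis. Migration toward 10 nM LTB4 in RPMI/0.1% BSA was run in a 48-well microchamber with 5 μm polycarbonate filters, 2×10^6 cells/mL. Test agents at 0.01–10 nM or EtOH were added to both compartments. After 90 min at 37°C, migrated cells were stained and read by densitometry. Sextuplicates, 3–4 donors, normalized to negative controls.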

Data set [6] can be described thus: Drug metabolism in human HepG2 cells assessed as parent compound remaining level at 13 uM after 24 hrs by LC-MS/MS analysis relative to control. Type of data set: ADME, cell-based. To be noted: read-out: Stability. The gist of the method:
(§4)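 Medium was spiked with d4-LTB4 internal standard, SPE-extracted, and quantified by RP-HPLC coupled to triple quadrupole SRM. Amounts are given as nmol per mg cell protein (Bradford) or as % of NPD1 at T0.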

A short description of data set [7]: Drug metabolism in human HepG2 cells assessed as 3Z,6R,7E,9E,11Z,13S,15Z)-6,13-Dihydroxyoctadeca-3,7,9,11,15-pentaenoic Acid formation at 13 uM up to 24 hrs by LC-MS/MS analysis. The class given is ADME, cell-based. To be noted: hepg2, 24 h. In short, it runs like this:
as §4

The nature of data set [8]: Drug metabolism in human HepG2 cells assessed as hexanor-NPD1 formation at 13 uM incubated for 4 hrs by RP-HPLC/MS analysis. Type of data set: ADME, cell-based. As to conditions: hepg2, 4 h. In short, it runs like this:
as §2

Data set [9] can be described thus: Drug metabolism in human HepG2 cells assessed as 22-OH-NPD1 formation at 13 uM incubated for 4 hrs by RP-HPLC/MS analysis. Type of data set: ADME, cell-based. As to conditions: hepg2, 4 h. In short, it runs like this:
as §2

Data set [10] in a line: Drug metabolism in human HepG2 cells assessed as 3Z,6R,7E,9E,11Z,13S,15Z)-6,13-Dihydroxyoctadeca-3,7,9,11,15-pentaenoic Acid formation at 13 uM incubated for 4 hrs by RP-HPLC/MS analysis. Type of data set: ADME, cell-based. As to conditions: hepg2, 4 h. The gist of the method:
as §2

Data set [11] in a line: Drug metabolism in human HepG2 cells assessed as 3Z,6R,7E,9E,11Z,13S,15Z)-6,13-Dihydroxyoctadeca-3,7,9,11,15-pentaenoic Acid formation at 13 uM incubated for 4 hrs by tandem mass spectrometric analysis. The class given is ADME, cell-based. As to conditions: hepg2, 4 h. The gist of the method: as §2
Data set [12] in a line: Half life in human HepG2 cells at 13 uM by LC-MS/MS analysis. Type of data set: ADME, cell-based. In short, it runs like this: as §4
Data set [13] in a line: Drug metabolism in human HepG2 cells assessed as 3Z,6R,7E,9E,11Z,13S,15Z)-6,13-Dihydroxyoctadeca-3,7,9,11,15-pentaenoic Acid formation at 13 uM after 24 hrs by LC-MS/MS analysis. As to conditions: hepg2, 24 h. Type of data set: ADME, cell-based. In short, it runs like this:
as §4

The nature of data set [14]: Drug metabolism in human HepG2 cells at 0.52 uM measured at 30 mins by LC-MS/MS analysis. Type of data set: ADME, cell-based. To be noted: read-out: Drug metabolism. In short, it runs like this:
as §4

Data set [15] is described as follows: Drug metabolism in human HepG2 cells assessed as (5Z,8R,9E,11E,13Z,15S,17Z)-8,15-Dihydroxyicosa-5,9,11,13,17-pentaenoic Acid formation at 13 uM up to 8 hrs by LC-MS/MS analysis. Type of data set: ADME, cell-based. To be noted: hepg2, 8 h. In short, it runs like this:
as §4

A short description of data set [16]: Drug level in healthy human urine assessed as drug recovery at 50 ng measured up to 24 hrs at room temperature in presence of BHT by LC-MS/MS analysis. The class given is ADME, tissue-based. To be noted: urine of healthy humans, read-out: Drug recovery.
The nature of data set [17]: Drug metabolism in human HepG2 cells assessed as 22-OH-NPD1 formation at 13 uM incubated for 4 hrs by tandem mass spectrometric analysis. The class given is ADME, cell-based. As to conditions: hepg2, 4 h. In short, it runs like this:
as §2

A short description of data set [18]: Drug metabolism in human HepG2 cells assessed as (5Z,8R,9E,11E,13Z,15S,17Z)-8,15-Dihydroxyicosa-5,9,11,13,17-pentaenoic Acid formation at 13 uM after 30 mins by LC-MS/MS analysis. Type of data set: ADME, cell-based. To be noted: hepg2, 0.5 h. The gist of the method: as §4
The nature of data set [19]: Drug metabolism in human HepG2 cells assessed as 3Z,6R,7E,9E,11Z,13S,15Z)-6,13-Dihydroxyoctadeca-3,7,9,11,15-pentaenoic Acid formation at 13 uM after 30 mins by LC-MS/MS analysis. The class given is ADME, cell-based. To be noted: hepg2, 0.5 h. The gist of the method:
as §4

Data set [20] is filed under the species Homo sapiens. The experiment in a line: Inhibition of LTB4-induced chemotaxis in human polymorphonuclear leukocytes incubated for 90 mins by Diff-Quick staining based densitometric analysis. The class given is functional, cell-based. In short, it runs like this: as §3
Data set [21] in a line: Drug excretion in healthy human urine assessed as (5Z,8R,9E,11E,13Z,15S,17Z)-8,15-Dihydroxyicosa-5,9,11,13,17-pentaenoic Acid formation by LC-MS/MS analysis. Type of data set: ADME, tissue-based. To be noted: in vivo.
Data set [22] can be described thus: Half life in human HepG2 cells at 0.52 uM by LC-MS/MS analysis. Type of data set: ADME, cell-based. In short, it runs like this:
as §4

Data set [23] can be described thus: Half life in human HepG2 cells at 2.6 uM by LC-MS/MS analysis. Type of data set: ADME, cell-based. The gist of the method:
as §4

A short description of data set [24]: Drug metabolism in human HepG2 cells assessed as (5Z,8R,9E,11E,13Z,15S,17Z)-8,15-Dihydroxyicosa-5,9,11,13,17-pentaenoic Acid formation at 13 uM after 24 hrs by LC-MS/MS analysis. To be noted: hepg2, 24 h. The class given is ADME, cell-based. The gist of the method:
as §4

Data set [25] is described as follows: Drug metabolism in human HepG2 cells treated with 13 uM Protectin-D1 assessed as compound formation incubated for 4 hrs by tandem mass spectrometric analysis. As to conditions: hepg2, 4 h. The class given is ADME, cell-based. The gist of the method: as §2
The nature of data set [26]: Drug excretion in healthy human urine assessed as 3Z,6R,7E,9E,11Z,13S,15Z)-6,13-Dihydroxyoctadeca-3,7,9,11,15-pentaenoic Acid formation by LC-MS/MS analysis. The class given is ADME, tissue-based. To be noted: in vivo.
Data set [27] in a line: Drug metabolism in human HepG2 cells assessed as (5Z,8R,9E,11E,13Z,15S,17Z)-8,15-Dihydroxyicosa-5,9,11,13,17-pentaenoic Acid formation at 13 uM incubated for 4 hrs by RP-HPLC/MS analysis. Type of data set: ADME, cell-based. To be noted: hepg2, 4 h. The gist of the method: as §2
The nature of data set [28]: Drug metabolism in human HepG2 cells assessed as Tmax for 3Z,6R,7E,9E,11Z,13S,15Z)-6,13-Dihydroxyoctadeca-3,7,9,11,15-pentaenoic Acid formation at 2.6 uM by LC-MS/MS analysis. Type of data set: ADME, cell-based. To be noted: hepg2, 2.6 µM. In short, it runs like this:
as §4

Data set [29] can be described thus: Drug metabolism in human HepG2 cells assessed as omega-hydroxylated dinor-NPD1 formation at 13 uM incubated for 4 hrs by RP-HPLC/MS analysis. To be noted: hepg2, 4 h. Type of data set: ADME, cell-based. In short, it runs like this: as §2
Data set [30] in a line: Drug metabolism in human HepG2 cells assessed as Tmax for 3Z,6R,7E,9E,11Z,13S,15Z)-6,13-Dihydroxyoctadeca-3,7,9,11,15-pentaenoic Acid formation at 0.52 uM by LC-MS/MS analysis. Type of data set: ADME, cell-based. To be noted: hepg2, 0.52 µM. In short, it runs like this: as §4
A short description of data set [31]: Drug metabolism in human HepG2 cells assessed as (5Z,8R,9E,11E,13Z,15S,17Z)-8,15-Dihydroxyicosa-5,9,11,13,17-pentaenoic Acid formation at 13 uM incubated for 4 hrs by tandem mass spectrometric analysis. Type of data set: ADME, cell-based. As to conditions: hepg2, 4 h. The gist of the method:
as §2

Activity calls are given as the source filed them. Some results are limits rather than exact numbers.

For `CCCCC/C=C\C\C=C/C=C/C=C/[C@@H](SC[C@H](N)C(=O)O)[C@@H](O)CCCC(=O)O` [LEUKOTRIEN E4], in data set [1], the Drug excretion entry is “Metabolite_Detected”. For the same compound, the Stability entry in [2] and in data set [3] was “Stable” each time.

Consider `O=C(O)CC/C=C\C/C=C\C[C@@H](O)/C=C/C=C/C=C\[C@@H](O)C/C=C\CCO`, for which the Drug uptake result in data set [4] is on record as “Active”.

Take `CC/C=C\C[C@H](O)\C=C/C=C/C=C/[C@H](O)C/C=C\CC(=O)O`: the “inhibition (INH)” value with Mus musculus is 20%. Further, in the data set filed under Homo sapiens [5], the inhibition result was “Active”. Moreover, the Drug uptake entry in data set [4] is listed as “Active”.

For `CC/C=C\C[C@H](O)\C=C/C=C/C=C/[C@H](O)C/C=C\CCCC(=O)O`, in [6], the remaining at 24 h, 13 µM was below 0.1%. For the same compound, the Drug metabolism entry in [7] is “Metabolite_Detected”. Moreover, the inhibition result in the data set filed under Homo sapiens [5] is “inactive”. Moreover, the Drug uptake result in [4] is listed as “Active”.

What is called half-life is the time needed for the level to fall by half in the phase considered. A high value points to slow decline. The Tmax is the time from dosing to the highest level. Consider `CC/C=C\C[C@H](O)\C=C/C=C/C=C/[C@H](O)C/C=C\C/C=C\CCC(=O)O`, for which the Drug metabolism result in data set [8], in data set [9], in data set [10], in data set [11], in [13] and in [15] was “Metabolite_Detected” in each case. In addition, the Drug metabolism result in [17] was “Metabolite_Detected”; in data set [18], “Metabolite_Detected”; in data set [19], “Metabolite_Detected”; in data set [24], “Metabolite_Notdetected”; in data set [27] it was “Metabolite_Detected”; in data set [29], “Metabolite_Detected”. For the same compound, the Drug metabolism result in data set [31] was “Metabolite_Detected”. In data set [12], this compound gave a half-life at 13 µM above 4 h. Also, in data set [6], the remaining at 24 h, 13 µM is 0%. The Drug excretion result in data set [1], in data set [21] and in data set [26] was “Metabolite_Notdetected” in each case. Further, the metabolised at 0.5 h, 0.52 µM in data set [14] was above 50%. Further, the remaining at 24 h, 50 ng in data set [16] amounted to 106%. Moreover, the inhibition entry in the data set listed under Homo sapiens [20] is “Dose-dependent effect”. The compound further showed a half-life at 0.52 µM in [22] of 0.5 h. Further, the half-life at 2.6 µM in data set [23] was 1 h. In [25], the Drug uptake entry is reported as “Active”. For the same compound, the Tmax in data set [28] and in data set [30] was 4 h in each case.
